# Measurements from paper PMC6996566 (ChemistryOpen, 2019).
# Like-named read-outs stand apart in the source and are kept apart here.
# How the values were obtained:
# Assay type in all cases: cell-based, human
# A2780 = experiment: In vitro anti‐proliferative assay; conditions: read-out: A2780 (IC50); MTT, 48 h treatment; mean of triplicate determinations
# Method in brief: (§1)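 MTT assay: 5×10³ cells per well settled 24 h, then exposed to a concentration series of test compound or DMSO for 48 h. Medium replaced with fresh medium containing 10% MTT (5 mg/mL in PBS) for 4 h at 37 °C. Formazan dissolved in DMSO, absorbance read at 570 nm. Inhibition % = (OD DMSO − OD compound)/(OD DMSO − OD blank)×100, giving IC50.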
# HUVEC = experiment: In vitro anti‐proliferative assay
# Method in brief: as §1
# Hela = experiment: In vitro anti‐proliferative assay; conditions: read-out: Hela (IC50); MTT, 48 h treatment; mean of triplicate determinations
# Method in brief: as §1
# A2780 cells = experiment: Nitrite measurement in vitro; conditions: 100 μM compound, 150 min, Griess reagent
# Method in brief: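 A2780 cells (1×10⁷ per 10 cm dish) were exposed to 100 μM test compound for 150 min, then harvested and lysed in RIPA buffer for 30 min on ice. Lysates were mixed with Griess reagent for 30 min in the dark and read at 540 nm. Nitrite was quantified against a sodium nitrite standard curve, with diluent-treated cells as background. Mean ± SD of three independent experiments.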
IC50 (A2780) [nM],IC50 (Hela) [nM],Compound,"IC50 (HUVEC; read-out: HUVEC (IC50), MTT, 48 h treatment, mean of triplicate determinations) [µM]","IC50 (HUVEC; Homo sapiens, HUVEC, 48 h, read-out: HUVEC (IC50, μM)) [µM]","intracellular NO production, presented as nitrite in the cell lysates (A2780 cells)"
1920,3050,"3‐Phenylsulfonyl‐4‐hydroxylethoxyl‐1,2,5‐oxadiazole 2‐Oxide [compound 21]",1.48,–,–
–,–,"COc1cc2c(cc1O)CC[C@@H]1[C@@H]2CC[C@]2(C)[C@@H](O)CC[C@@H]12 [compound 3, 2‐methoxyestradiol]",–,1.35,hardly detected
